This note sets out measurements from article PMC10975586 (ACS Omega, 2024).

For orientation: IC50 means the point on the concentration scale where inhibition reaches its midpoint. A low value points to greater potency. The term inhibition denotes the drop in the measured response relative to a control, in per cent. By Ki is commonly meant the dissociation constant of the complex between target and ligand, obtained from inhibition or displacement. A higher Ki goes with a looser hold on the target. Usually Vmax stands for the top rate of the reaction or transport when substrate is in excess.

One assay has as its target jack bean (JB) urease (Canavalia ensiformis, UniProt P07374). Put plainly: Urease inhibitory assay. The following applies: for inhibition at 250 µM: read-out: inhibition (%) at 0.25 mM, JB urease; for inhibition at 250 µM / inhibition (%) at 0.25 mM: 0.25 mM, mean ± SEM, n = 3–4; for urease inhibitory profile (in words) / inhibition (%) at 0.25 mM: JB urease. Format: biochemical.

The next assay has as its target JB urease enzyme (Canavalia ensiformis, UniProt P07374). Put plainly: Kinetic analysis of JB urease inhibition. The class given is biochemical, jack bean. The following applies: for Vmax: in presence of the inhibitor. The method, boiled down:
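Jack bean urease (1 unit/well) in 50 mM phosphate buffer pH 7.4 is preincubated with test compound for 10 min at 37 °C. Urea is added from a 50 mM solution and the reaction runs 15 min. Phenol-alkali reagent stops it, and A630 is read after 10 min. Mode of inhibition, Km, Vmax and Ki come from double-reciprocal plots and nonlinear regression (mean ± SEM, n = 3).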

The structures appear in SMILES notation. Where “and” joins values, the source holds several entries; their conditions need not be identical. Equal values may be shown once. Entries after “also recorded” stand apart in the source; their conditions may differ. Read-outs that look alike come from different tables or passages of the source.

Chain of JB urease enzyme (P07374 whole entry, looked up): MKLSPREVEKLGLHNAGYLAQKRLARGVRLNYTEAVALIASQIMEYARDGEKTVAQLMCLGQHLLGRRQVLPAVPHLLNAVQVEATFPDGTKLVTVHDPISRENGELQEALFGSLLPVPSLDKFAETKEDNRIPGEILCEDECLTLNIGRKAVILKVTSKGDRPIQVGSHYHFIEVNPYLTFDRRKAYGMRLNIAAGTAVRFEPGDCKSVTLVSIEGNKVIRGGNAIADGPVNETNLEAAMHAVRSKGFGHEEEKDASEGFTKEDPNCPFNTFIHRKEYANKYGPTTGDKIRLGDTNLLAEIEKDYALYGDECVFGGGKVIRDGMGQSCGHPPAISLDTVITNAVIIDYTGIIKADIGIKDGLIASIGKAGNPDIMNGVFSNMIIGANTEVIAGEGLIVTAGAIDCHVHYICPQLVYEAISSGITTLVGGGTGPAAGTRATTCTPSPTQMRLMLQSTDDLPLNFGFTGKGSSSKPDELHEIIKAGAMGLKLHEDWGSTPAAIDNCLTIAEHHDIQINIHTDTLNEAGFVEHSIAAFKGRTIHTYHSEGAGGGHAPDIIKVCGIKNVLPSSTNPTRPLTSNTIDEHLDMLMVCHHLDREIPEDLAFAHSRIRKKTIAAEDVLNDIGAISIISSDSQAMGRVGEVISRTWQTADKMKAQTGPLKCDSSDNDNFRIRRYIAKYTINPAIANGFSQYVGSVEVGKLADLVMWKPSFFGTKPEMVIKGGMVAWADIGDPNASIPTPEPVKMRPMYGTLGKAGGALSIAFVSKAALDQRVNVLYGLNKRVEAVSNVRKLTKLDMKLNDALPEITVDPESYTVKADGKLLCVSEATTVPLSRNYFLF
Chain of jack bean (JB) urease (P07374 whole entry, looked up): as above

Take `N[C@@H](C(=O)N[C@@H]1C(=O)N2C(C(=O)O)=C(Cl)CS[C@H]12)c1ccccc1` [cefaclor]: on jack bean (JB) urease, the IC50 stood at 62.9 ± 0.78 µM and the inhibition at 250 µM was 92.4 ± 1.53%.
In the same order, the values of `CC1=C(C(=O)O)N2C(=O)[C@@H](NC(=O)[C@H](N)c3ccc(O)cc3)[C@H]2SC1` [cefadroxil] are 21.4 ± 0.64 µM and 91.27 ± 0.85%.
Turning to `CC1=C(C(=O)O)N2C(=O)[C@@H](NC(=O)[C@H](N)c3ccccc3)[C@H]2SC1` [cefalexin], on jack bean (JB) urease, the half-maximal inhibitory concentration (IC50) is 145.8 ± 0.37 µM, the “urease inhibitory profile (in words)” value was “poor inhibitory potential” and the inhibition at 250 µM was 72.5 ± 0.94%.
As to `CO/N=C(\C(=O)N[C@@H]1C(=O)N2C(C(=O)[O-])=C(C[N+]3(C)CCCC3)CS[C@H]12)c1csc(N)n1` [cefepime], on jack bean (JB) urease, the IC50 worked out at 78.65 ± 0.45 µM and the inhibition at 250 µM was 73.3 ± 1.35%.
As for `C=CC1=C(C(=O)O)N2C(=O)[C@@H](NC(=O)/C(=N\OCC(=O)O)c3csc(N)n3)[C@H]2SC1` [cefixime], on jack bean (JB) urease, the IC50 is 215.5 ± 0.76 µM, the “urease inhibitory profile (in words)” value was “poor inhibitory potential” and the inhibition at 250 µM worked out at 68.5 ± 1.85%.
As to `CCN1CCN(C(=O)N[C@@H](C(=O)N[C@@H]2C(=O)N3C(C(=O)O)=C(CSc4nnnn4C)CS[C@H]23)c2ccc(O)cc2)C(=O)C1=O` [cefoperazone], at jack bean (JB) urease, the inhibition at 250 µM was determined as 34.54 ± 0.26%.
Consider `CO/N=C(\C(=O)N[C@@H]1C(=O)N2C(C(=O)O)=C(COC(C)=O)CS[C@H]12)c1csc(N)n1` [cefotaxime], for which, on jack bean (JB) urease, the IC50 was determined as 27.4 ± 0.74 µM and the inhibition at 250 µM worked out at 81.9 ± 1.46%.
The matching figures for `COCC1=C(C(=O)O)N2C(=O)[C@@H](NC(=O)/C(=N\OC)c3csc(N)n3)[C@H]2SC1` [cefpodoxime]: 23.7 ± 0.82 µM and 91.3 ± 1.86%.
With `CC=CC1=C(C(=O)O)N2C(=O)[C@@H](NC(=O)[C@H](N)c3ccc(O)cc3)[C@H]2SC1` [cefprozil], the “inhibition (%) at 0.25 mM” value on jack bean (JB) urease amounted to 42.76 ± 0.27%.
Take `CC1=C(C(=O)O)N2C(=O)[C@@H](NC(=O)[C@H](N)C3=CCC=CC3)[C@H]2SC1` [cefradine]: at jack bean (JB) urease, the midpoint of inhibition, the IC50, lay at 226.8 ± 0.95 µM and the inhibition at 250 µM stood at 54.9 ± 1.54%.
As to `CC(C)(O/N=C(\C(=O)N[C@@H]1C(=O)N2C(C(=O)[O-])=C(C[n+]3ccccc3)CS[C@H]12)c1csc(N)n1)C(=O)O` [ceftazidime], at jack bean (JB) urease, the IC50 is 123.6 ± 0.19 µM; the “inhibition (%) at 0.25 mM” value was 76.94 ± 1.57% and 49.52 ± 1.78%.
Take `CO/N=C(\C(=O)N[C@@H]1C(=O)N2C(C(=O)O)=CCS[C@H]12)c1csc(N)n1` [ceftizoxime]: on jack bean (JB) urease, the inhibition at 250 µM turned out to be 32.41 ± 0.24%.
As for `CO/N=C(\C(=O)N[C@@H]1C(=O)N2C(C(=O)O)=C(CSc3nc(=O)c(=O)[nH]n3C)CS[C@H]12)c1csc(N)n1` [ceftriaxone], at jack bean (JB) urease, 157.4 ± 0.42 µM corresponded to half-maximal inhibition (IC50), the “urease inhibitory profile (in words)” value is recorded as “poor inhibitory potential” and the inhibition at 250 µM came to 72.6 ± 0.98%.
For `CO/N=C(\C(=O)N[C@@H]1C(=O)N2C(C(=O)O)=C(COC(N)=O)CS[C@H]12)c1ccco1` [cefuroxime], on jack bean (JB) urease, the IC50 was found to be 241.5 ± 0.87 µM and the inhibition at 250 µM is 51.7 ± 1.56%.
With `O=C(O)c1cn(C2CC2)c2cc(N3CCNCC3)c(F)cc2c1=O` [ciprofloxacin], on jack bean (JB) urease, the midpoint of inhibition, the IC50, lay at 134.5 ± 0.52 µM; the “urease inhibitory profile (in words)” value is “weak enzyme inhibitors”; the inhibition at 250 µM stood at 78.3 ± 0.85%. In addition, the “urease inhibitory profile (in words)” value on jack bean (JB) urease (listed as Ciprofloxacin) is given as “weak urease inhibitions”.
Consider `CO/N=C1\CN(c2nc3c(cc2F)c(=O)c(C(=O)O)cn3C2CC2)CC1CN` (stereo not shown) [gemifloxacin], for which, on jack bean (JB) urease, inhibition was half-maximal at 16.5 ± 0.85 µM (IC50) and the inhibition at 250 µM turned out to be 92.5 ± 1.35%.
Regarding `C[C@H]1COc2c(N3CCN(C)CC3)c(F)cc3c(=O)c(C(=O)O)cn1c23` [levofloxacin], the Ki on JB urease enzyme came out at 4.91 µM. Also, on JB urease enzyme (JB urease), the maximum velocity is on record as 84.51 μm/min, the type of inhibition entry is recorded as “competitive inhibitors” and the “Vmax” value is 84.51 µM/min. The type of inhibition entry on JB urease enzyme (JB urease, listed as Levofloxacin) is “competitive inhibition”. Further, at jack bean (JB) urease, the IC50 came to 7.24 ± 0.29 µM and the inhibition at 250 µM is 81.92 ± 0.62%.
With `COc1c(N2C[C@@H]3CCCN[C@@H]3C2)c(F)cc2c(=O)c(C(=O)O)cn(C3CC3)c12` [moxifloxacin], at jack bean (JB) urease, the IC50 came to 135.3 ± 0.39 µM, the “urease inhibitory profile (in words)” value is on record as “weak urease inhibitions; also recorded: weak enzyme inhibitors” and the inhibition at 250 µM was determined as 75.27 ± 0.74%.
As to `CC1COc2c(N3CCN(C)CC3)c(F)cc3c(=O)c(C(=O)O)cn1c23` (stereo not shown) [ofloxacin], the affinity at JB urease enzyme corresponds to a Ki of 5.43 µM. Besides, at JB urease enzyme (JB urease), the type of inhibition entry is reported as “competitive inhibition; also recorded: competitive inhibitors” and the “Vmax” value turned out to be 86.62 µM/min. Besides, on jack bean (JB) urease, the half-maximal inhibitory concentration (IC50) came to 13.2 ± 0.32 µM and the inhibition at 250 µM amounted to 83.67 ± 0.67%.
Regarding `C[C@@H]1CN(c2c(F)c(N)c3c(=O)c(C(=O)O)cn(C4CC4)c3c2F)C[C@H](C)N1` [sparfloxacin], at jack bean (JB) urease, the concentration for half-maximal inhibition (IC50) turned out to be 213.9 ± 0.32 µM and the inhibition at 250 µM amounted to 57.6 ± 0.62%.
On to `NC(N)=S` [thiourea], for which, at JB urease enzyme (JB urease), the type of inhibition result was “competitive” and the “Vmax” value is 110.1 µM/min. At JB urease enzyme (JB urease, inhibitory constant), this compound gave a Ki of 19.7 µM. Also, the “inhibition (%) at 0.25 mM” value against jack bean (JB) urease worked out at 98.21 ± 0.18%.
